Test results published in ChEMBL document CHEMBL3272103, “Synthesis and central nervous system evaluation of some 5-alkoxy-3H-1,4-benzodiazepin-2(1H)-ones” (J Med Chem, 1977).

How the values were obtained:
Mus musculus [1] = assay: Anticonvulsant activity in ip dosed mouse assessed as inhibition of N-sulfamoylhexahydroazepine-induced seizure; assay type: functional
Summary of the method: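 Mice dosed ip with test compound, then challenged with the convulsant N-sulfamoylhexahydroazepine; protection against seizures scored per a literature method. Ten animals per dose; ED50 derived in mg/kg ip.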

Mus musculus [2] = assay: CNS depressant activity in mouse assessed as reduction in amphetamine-induced locomotor activity at 51.2 mg/kg, ip; assay type: functional; set-up: scale not given: the % may be the effect or the level left; conditions: route intraperitoneal
Summary of the method: (§1)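 Locomotor activity of mice recorded in photocell activity cages after dl-amphetamine 4.0 mg/kg ip plus test compound ip at the stated dose. Five mice per group; result given as % change in activity.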

Mus musculus [3] = assay: CNS depressant activity in ip dosed mouse assessed as reinduction of anesthesia measured as loss of righting reflex compound administered immediately post recovery from hexobarbital anesthesia; assay type: functional
[4] = Acute toxicity in ip dosed Wistar rat measured 2 hrs post dose; assay type: organism-based; conditions: in vivo
Mus musculus [5] = assay: CNS depressant activity in ip dosed mouse assessed as ataxia; assay type: functional
Summary of the method: (§2)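 Behavioral observation in ip-dosed mice per a modified literature method, scoring ataxia, docility or loss of righting reflex. Ten animals per dose; ED50 in mg/kg ip.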

Mus musculus [6] = assay: CNS depressant activity in ip dosed mouse assessed as docility; assay type: functional; summary of the method: as §2
Mus musculus [7] = assay: CNS depressant activity in ip dosed mouse assessed as loss of righting reflex; assay type: functional; summary of the method: as §2
Mus musculus [8] = assay: CNS depressant activity in ip dosed mouse assessed as induction of neurologic deficit by rotarod test; assay type: functional
Summary of the method: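 Rotarod test per a literature method in ip-dosed mice; failure scored as neurological deficit. Ten animals per dose; ND50 in mg/kg ip.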

Mus musculus [9] = assay: CNS depressant activity in mouse assessed as reduction in amphetamine-induced locomotor activity at 25.6 mg/kg, ip; assay type: functional; set-up: scale not given: the % may be the effect or the level left; conditions: route intraperitoneal; summary of the method: as §1
Mus musculus [10] = assay: CNS depressant activity in mouse assessed as reduction in amphetamine-induced locomotor activity at 1.5 mg/kg, ip; assay type: functional; set-up: scale not given: the % may be the effect or the level left; conditions: route intraperitoneal
Summary of the method: (§3)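 Mice given test compound ip alongside dl-amphetamine 4.0 mg/kg ip; locomotor activity recorded in photocell activity cages, five mice per group; expressed as % change in activity.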

Mus musculus [11] = assay: CNS depressant activity in mouse assessed as reduction in amphetamine-induced locomotor activity at 100 mg/kg, ip; assay type: functional; set-up: scale not given: the % may be the effect or the level left; conditions: route intraperitoneal; summary of the method: as §1
Mus musculus [12] = assay: CNS depressant activity in mouse assessed as reduction in amphetamine-induced locomotor activity at 18.8 mg/kg, ip; assay type: functional; set-up: scale not given: the % may be the effect or the level left; conditions: route intraperitoneal; summary of the method: as §1
Mus musculus [13] = assay: CNS depressant activity in mouse assessed as reduction in amphetamine-induced locomotor activity at 75 mg/kg, ip; assay type: functional; set-up: scale not given: the % may be the effect or the level left; conditions: route intraperitoneal; summary of the method: as §1
Mus musculus [14] = assay: CNS depressant activity in mouse assessed as reduction in amphetamine-induced locomotor activity at 50 mg/kg, ip; assay type: functional; set-up: scale not given: the % may be the effect or the level left; conditions: route intraperitoneal; summary of the method: as §3
Mus musculus [15] = assay: CNS depressant activity in mouse assessed as reduction in amphetamine-induced locomotor activity at 150 mg/kg, ip; assay type: functional; set-up: scale not given: the % may be the effect or the level left; conditions: route intraperitoneal; summary of the method: as §1

SMILES	ED50 (Mus musculus [1])	Activity (Mus musculus [2])	ED50 (Mus musculus [3])	LD50 at 2 h [4]	ED50 (Mus musculus [5])	ED50 (Mus musculus [6])	ED50 (Mus musculus [7])	ED50 (Mus musculus [8])	Activity (Mus musculus [9])	Activity (Mus musculus [10])	Activity (Mus musculus [11])	Activity (Mus musculus [12])	Activity (Mus musculus [13])	Activity (Mus musculus [14])	Activity (Mus musculus [15])
CN1C(=O)CNC(=O)c2cc(Cl)cc([N+](=O)[O-])c21	> 102 mg/kg	24%	> 102 mg/kg												
Cc1ccc2c(c1)C(=O)NCC(=O)N2C	> 102 mg/kg	62%	> 102 mg/kg												
CCOC1=NCC(=O)N(C)c2c1cc(Cl)cc2[N+](=O)[O-]	> 102 mg/kg	19%	> 102 mg/kg												
CCOC1=NCC(=O)N(C)c2ccc([N+](=O)[O-])cc21	87.8 mg/kg	27%	9 mg/kg	600 mg/kg	42.5 mg/kg	11.3 mg/kg	37.5 mg/kg	15.8 mg/kg							
C#CCOC1=NCC(=O)N(C)c2ccc(Cl)cc21	> 25 mg/kg		22.9 mg/kg	138 mg/kg	22.7 mg/kg	20.8 mg/kg	28.5 mg/kg		44%						
O=C1CN=C(c2ccccc2)c2cc([N+](=O)[O-])ccc2N1 [NITRAZEPAM]	1 mg/kg		0.8 mg/kg	733 mg/kg	1.5 mg/kg	1.5 mg/kg	1.5 mg/kg	0.5 mg/kg		50%					
CN1C(=O)CN=C(Oc2ccccc2)c2cc(Cl)ccc21	50.1 mg/kg	68%	> 102 mg/kg												
CN1C(=O)CNC(=O)c2cc(Cl)ccc21	> 100 mg/kg		39.4 mg/kg								75%				
CN1C(=O)CN=C(OCC(F)(F)F)c2cc(Cl)ccc21	> 102 mg/kg	48%	> 102 mg/kg												
CCCOC1=NCC(=O)N(C)c2ccc(Cl)cc21	38.2 mg/kg	50%	19.2 mg/kg	> 400 mg/kg	52.5 mg/kg	93.1 mg/kg	78.1 mg/kg								
CCOC1=NCC(=O)N(C)c2ccc(C)cc21	> 102 mg/kg	44%	18.4 mg/kg	300 mg/kg	133 mg/kg	137 mg/kg	141 mg/kg	87.6 mg/kg							
Cc1cc(Cl)ccc1OC1=NCC(=O)N(C)c2ccc(Cl)cc21	> 102 mg/kg	36%	> 102 mg/kg												
CN1C(=O)CN=C(OCC(Cl)Cl)c2cc(Cl)ccc21	128 mg/kg		143 mg/kg												
CN1C(=O)CNC(=O)c2cc([N+](=O)[O-])ccc21	> 102 mg/kg	51%	> 102 mg/kg												
CC(OC1=NCC(=O)N(C)c2ccc(Cl)cc21)C(F)(F)F (configuration not stated)	100 mg/kg		> 200 mg/kg	300 mg/kg	250 mg/kg	130 mg/kg	288 mg/kg	123 mg/kg			73%				
CCOC1=NCC(=O)N(C)c2cc(Cl)ccc21	29.9 mg/kg	50%	38.4 mg/kg	600 mg/kg	67.7 mg/kg	56.5 mg/kg	74.4 mg/kg	61.8 mg/kg							
CCOC1=NCC(=O)N(C)c2ccc(Cl)cc21	35.2 mg/kg		2.9 mg/kg	300 mg/kg	45.3 mg/kg	42.8 mg/kg	39.3 mg/kg	68.5 mg/kg				93%			
CCOC1=NCC(=O)N(CC)c2ccc(Cl)cc21	> 75 mg/kg		21.8 mg/kg	600 mg/kg	100 mg/kg	100 mg/kg	600 mg/kg						5%		
COC1=NCC(=O)N(C)c2ccc(Cl)cc21	> 50 mg/kg		16.5 mg/kg	> 200 mg/kg	68 mg/kg	59.3 mg/kg	300 mg/kg							50%	
CCOC1=NCC(=O)N(c2ccccc2)c2ccc(Cl)cc21	> 150 mg/kg		> 150 mg/kg	650 mg/kg	300 mg/kg	300 mg/kg	300 mg/kg								50%
C=CCOC1=NCC(=O)N(C)c2ccc(Cl)cc21	63.9 mg/kg	55%	54.4 mg/kg												
CN1C(=O)CN=C(c2ccccc2)c2cc(Cl)ccc21 [DIAZEPAM]	1.1 mg/kg		1.6 mg/kg		21.9 mg/kg	4.1 mg/kg	8.9 mg/kg	5.2 mg/kg						8%	
CN1C(=O)CNC(=O)c2ccc(Cl)cc21	> 102 mg/kg	30%	> 102 mg/kg												
CN1C(=O)CN=C(OCCBr)c2cc(Cl)ccc21	> 102 mg/kg		> 102 mg/kg												
CN1C(=O)CN=C(Oc2ccccc2F)c2cc(Cl)ccc21	> 200 mg/kg	45%	> 200 mg/kg	650 mg/kg	240 mg/kg	240 mg/kg	428 mg/kg	146 mg/kg							
